The term EC50 denotes the concentration needed to bring the measured effect to its halfway point. The half-life is the time in which the quantity being followed falls by half. The term Cmax denotes the maximum level reached in the sampled fluid or tissue. The term clearance denotes the volume of plasma or blood freed of the substance per unit of time.

Experimental findings from ChEMBL document CHEMBL1142981, “Identification and synthesis of a novel selective partial PPARdelta agonist with full efficacy on lipid metabolism in vitro and in vivo” (J Med Chem, 2007) are described below.

For data set [1], the target named is T1, Peroxisome proliferator-activated receptor delta (Mus musculus) (UniProt P35396).
T1 sequence (whole entry): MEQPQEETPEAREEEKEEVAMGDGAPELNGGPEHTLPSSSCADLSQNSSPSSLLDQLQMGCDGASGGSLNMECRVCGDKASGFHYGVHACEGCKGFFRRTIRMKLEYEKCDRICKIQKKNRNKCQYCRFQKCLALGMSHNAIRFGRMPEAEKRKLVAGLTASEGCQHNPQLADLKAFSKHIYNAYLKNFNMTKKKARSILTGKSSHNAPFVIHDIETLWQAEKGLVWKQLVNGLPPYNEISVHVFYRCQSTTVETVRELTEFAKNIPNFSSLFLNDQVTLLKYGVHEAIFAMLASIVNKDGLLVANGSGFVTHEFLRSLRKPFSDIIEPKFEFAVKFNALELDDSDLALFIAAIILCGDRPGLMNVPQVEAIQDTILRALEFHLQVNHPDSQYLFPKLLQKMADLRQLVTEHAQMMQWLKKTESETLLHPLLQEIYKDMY
Briefly: Agonist activity at mouse PPAR delta expressed in HEK293 cells by PPAR-GAL4 transactivation assay. It counts as functional, cell-based.

Data set [2] is described as follows: Oral bioavailability in Sprague-Dawley rat at 2.13 mg/kg. The following applies: in vivo. It counts as ADME, organism-based. The procedure, abridged:
(§1)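 Male SD rats received a single p.o. or i.v. dose (n = 8 per route) in 5% ethanol, 10% HPCD and phosphate buffer, pH 7.5-8.0. At 5, 15, 30, 60, 90, 120, 240 and 360 min one rat was sacrificed per time point. EDTA plasma was assayed by high turbulence LC-MS/MS. Cmax and bioavailability were taken from oral dosing; volume of distribution is at steady state.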

The test system of data set [3] is L6. Briefly: Effect on fatty acid oxidation in rat L6 cells. It counts as functional, cell-based. The method, boiled down:
(§2)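 Rat L6 myoblasts differentiated 5 days in 2% serum, then treated 42 h with compound (refreshed at 24 h), followed by 6 h with 0.4 mM palmitate containing [9,10-3H]-palmitic acid on 2% fatty-acid-free BSA. Stopped with 10% TCA; released 3H-H2O collected by overnight equilibration at 50 °C and counted.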

Data set [4] relates to Mus musculus. Briefly: Decrease in insulin level in human ApoB100/CETP transgenic mouse at 6 mg/kg, po after 6 weeks by ELISA relative to control. Type of data set: functional. Set-up: scale not given: the % may be the effect or the level left. A general note: An ELISA detects its analyte on a solid surface through an enzyme-linked reagent.
A short description of data set [5]: Half life in Sprague-Dawley rat at 2.13 mg/kg, po. The following applies: in vivo. Type of data set: ADME, organism-based. On the set-up: dose 2.13 mg/kg, route oral. The procedure, abridged: (§3)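 Male SD rats dosed once i.v. or p.o. (n = 8 per route), vehicle 5% ethanol, 10% HPCD, phosphate buffer pH 7.5-8.0. One animal sacrificed at each of 5, 15, 30, 60, 90, 120, 240 and 360 min; EDTA plasma analysed by high turbulence LC-MS/MS. Each data point represents one animal.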

The nature of data set [6]: Volume of distribution in Sprague-Dawley rat at 1.09 mg/kg, iv. Type of data set: ADME, organism-based. Set-up: dose 1.09 mg/kg, route intravenous. The following applies: in vivo, read-out: Vss. The procedure, abridged:
as §1

Data set [7] deals with T2, Peroxisome proliferator-activated receptor alpha (Homo sapiens) (UniProt Q07869).
T2 sequence (whole entry): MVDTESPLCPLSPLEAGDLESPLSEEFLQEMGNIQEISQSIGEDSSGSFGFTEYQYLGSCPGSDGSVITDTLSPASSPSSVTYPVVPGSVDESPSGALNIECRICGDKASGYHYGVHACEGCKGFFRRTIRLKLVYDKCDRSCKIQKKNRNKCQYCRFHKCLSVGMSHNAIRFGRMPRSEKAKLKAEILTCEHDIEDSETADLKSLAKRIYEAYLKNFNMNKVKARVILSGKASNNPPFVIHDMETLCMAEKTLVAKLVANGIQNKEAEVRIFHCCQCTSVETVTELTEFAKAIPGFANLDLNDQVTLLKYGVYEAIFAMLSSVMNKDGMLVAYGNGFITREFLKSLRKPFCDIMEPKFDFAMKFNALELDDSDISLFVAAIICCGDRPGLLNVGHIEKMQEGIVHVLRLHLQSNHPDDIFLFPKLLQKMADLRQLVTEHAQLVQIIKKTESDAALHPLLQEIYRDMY
Briefly: Activity at human liver PPAR alpha expressed in HEK293 cells by GAL4 transactivation assay relative to NNC61-4655. Type of data set: cell-based.

Data set [8] is described as follows: Plasma Cmax in Sprague-Dawley rat at 2.13 mg/kg, po. Type of data set: ADME, organism-based. On the set-up: dose 2.13 mg/kg, route oral. The procedure, abridged: as §1
Data set [9] concerns L6. Briefly: Effect on increase in fatty acid oxidation in rat L6 cells relative to basal. It counts as functional. The procedure, abridged: as §2
In data set [10] the test system is Mus musculus. The data set can be described thus: Decrease in glucose level in human ApoB100/CETP transgenic mouse at 6 mg/kg, po after 6 weeks relative to control. It counts as functional. Set-up: scale not given: the % may be the effect or the level left.
For data set [11], the system named is Mus musculus. Briefly: Decrease in triglycerides level in human ApoB100/CETP transgenic mouse at 6 mg/kg, po after 6 weeks relative to control. Type of data set: functional. On the set-up: scale not given: the % may be the effect or the level left.
In data set [12] the test system is Mus musculus. The data set can be described thus: Increase in HDL level in human ApoB100/CETP transgenic mouse at 6 mg/kg, po after 6 weeks relative to control. It counts as functional.
For data set [13], the system named is Mus musculus. Briefly: Decrease in LDL level in human ApoB100/CETP transgenic mouse at 6 mg/kg, po after 6 weeks relative to control. On the set-up: scale not given: the % may be the effect or the level left. Type of data set: functional.
Data set [14] in a line: Clearance in Sprague-Dawley rat at 1.09 mg/kg, iv. Type of data set: ADME, organism-based. On the set-up: dose 1.09 mg/kg, route intravenous. The conditions noted are these: in vivo. The method, boiled down: as §3
For data set [15], the system named is Mus musculus. Briefly: Decrease in total ketone bodies level in human ApoB100/CETP transgenic mouse at 6 mg/kg, po after 6 weeks relative to control. It counts as functional. On the set-up: scale not given: the % may be the effect or the level left.
The subject of data set [16] is Mus musculus. The data set can be described thus: Decrease in total cholesterol level in human ApoB100/CETP transgenic mouse at 6 mg/kg, po after 6 weeks relative to control. It counts as functional. On the set-up: scale not given: the % may be the effect or the level left.
For data set [17], the system named is Mus musculus. Briefly: Decrease in HbA1c level in human ApoB100/CETP transgenic mouse at 6 mg/kg, po after 6 weeks relative to control. It counts as functional. On the set-up: scale not given: the % may be the effect or the level left.

For `Cc1cc(SCc2sc(-c3ccc(C(F)(F)F)cc3)nc2C)ccc1OCC(=O)O` [GW501516], the Activity in data set [1] is 269%; in the data set with Mus musculus [4], 41%; in the data set on L6 [9], 120%; in the data set with Mus musculus [10] it was 4%; in the data set on Mus musculus [11], 14%; in the data set with Mus musculus [12], 4%. Further, the Activity is 19% in the data set on Mus musculus [13], 49% in the data set with Mus musculus [15], 15% with Mus musculus [16] and 13% with Mus musculus [17]. Further, in data set [2], the bioavailability stood at 136%. For the same compound, the EC50 in the data set with L6 [3] came to 6 nM. In data set [5], this compound displayed a half-life of 10.2 h. In addition, the Vd in data set [6] was 1 L/kg. The compound further came in with an Efficacy in data set [7] of 68%. In [8], the concentration peaked (Cmax) at 454 ng/mL. The compound also showed a clearance in data set [14] of 7 mL/min/kg.
